The values that follow come from ChEMBL document CHEMBL2069262, “Stimulation of Glucose-Dependent Insulin Secretion by a Potent, Selective sst3 Antagonist” (ACS Med Chem Lett, 2012).

Series [1] addresses T1, Somatostatin receptor type 3 (Homo sapiens, UniProt P32745). The experiment in a line: Displacement of [125I]SS-14 from human SST3 receptor expressed in CHO cells after 60 mins by scintillation counting. The series is classed as cell-based. Background: Loss of bound radioactivity is the signal in a displacement assay; it reports binding, not function.
For series [2], the target named is T1, Somatostatin receptor type 3. The series is classed as functional, cell-based, CHO.
The target of series [3] is Voltage-gated inwardly rectifying potassium channel KCNH2 (Homo sapiens, UniProt Q12809). Nature of the series: Displacement of [35S]MK499 from human Erg expressed in HEK293 cells after 60 mins by scintillation counting. The series is classed as cell-based.
Series [4] deals with Voltage-gated L-type calcium channel (Homo sapiens, UniProt Q13936+Q13698+Q01668+O60840). The experiment in a line: Binding affinity to L-type calcium channel.
The next series deals with Mus musculus. Nature of the series: Dose normalized AUC in C57BL/6N mouse at 2 mg/kg, po. Particulars: in vivo. Set-up: dose 2 mg/kg, route oral. The series is classed as ADME, organism-based.
Series [5] is described as follows: Cmax in C57BL/6N mouse at 2 mg/kg, po. The arrangement: dose 2 mg/kg, route oral. As to conditions: in vivo. It is filed as ADME, organism-based.
A short description of series [6]: Volume of distribution at steady state in C57BL/6N mouse at 1 mg/kg, iv and 2 mg/kg, po. It is filed as ADME, organism-based. Particulars: in vivo, read-out: Vdss.
Series [7] in a line: Clearance in C57BL/6N mouse at 1 mg/kg, iv and 2 mg/kg, po. The series is classed as ADME, organism-based. Particulars: in vivo.
A short description of series [8]: Half life in C57BL/6N mouse at 1 mg/kg, iv and 2 mg/kg, po. It is filed as ADME, organism-based. Particulars: in vivo.
Series [9] in a line: Oral bioavailability in C57BL/6N mouse at 2 mg/kg. The series is classed as ADME, organism-based. Particulars: in vivo.
Series [10] is described as follows: Inhibition of glucose-stimulated insulin secretion in C57BL/6J mouse pancreatic islets at 50 nM after 1 hr by ELISA. The series is classed as functional, Pancreatic islet. The arrangement: scale not given: the % may be the effect or the level left. The gist of the method:
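Islets isolated from normal C57BL/6J mice were incubated at basal (2 mM) and stimulatory (16 mM) glucose, and insulin secretion was measured. DMSO served as the negative control and GLP-1 at 10 nM as the positive control. n = 4.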
For orientation: ELISA stands for enzyme-linked immunosorbent assay.

Series [11] is described as follows: Activation of glucose-stimulated insulin secretion in C57BL/6J mouse pancreatic islets at 10 nM after 1 hr by ELISA in presence of 16 mM glucose relative to DMSO. It is filed as functional. Particulars: Pancreatic islet. The gist of the method: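 Pancreatic islets were isolated from normal C57BL/6J mice. Insulin secretion was measured at 2 and 16 mM glucose. Treatments were test agent at 10 μM, octreotide at 50 nM, the two combined, DMSO as negative control and GLP-1 at 10 nM as positive control. n = 4.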

Activity calls are given as the source filed them. The calls are words filed in the database; no cut-off is given here. Positions of bridges follow the written chain, without caps; N, C: chain ends. Non-standard residues stand in square brackets, D forms with d. Residues, ends and D or L forms follow the SMILES beside them. *: point of attachment. Threoninol(2S,3R) = C[C@@H](O)[C@H](CO)N*

Voltage-gated inwardly rectifying potassium channel KCNH2, sequence (Q12809 whole entry): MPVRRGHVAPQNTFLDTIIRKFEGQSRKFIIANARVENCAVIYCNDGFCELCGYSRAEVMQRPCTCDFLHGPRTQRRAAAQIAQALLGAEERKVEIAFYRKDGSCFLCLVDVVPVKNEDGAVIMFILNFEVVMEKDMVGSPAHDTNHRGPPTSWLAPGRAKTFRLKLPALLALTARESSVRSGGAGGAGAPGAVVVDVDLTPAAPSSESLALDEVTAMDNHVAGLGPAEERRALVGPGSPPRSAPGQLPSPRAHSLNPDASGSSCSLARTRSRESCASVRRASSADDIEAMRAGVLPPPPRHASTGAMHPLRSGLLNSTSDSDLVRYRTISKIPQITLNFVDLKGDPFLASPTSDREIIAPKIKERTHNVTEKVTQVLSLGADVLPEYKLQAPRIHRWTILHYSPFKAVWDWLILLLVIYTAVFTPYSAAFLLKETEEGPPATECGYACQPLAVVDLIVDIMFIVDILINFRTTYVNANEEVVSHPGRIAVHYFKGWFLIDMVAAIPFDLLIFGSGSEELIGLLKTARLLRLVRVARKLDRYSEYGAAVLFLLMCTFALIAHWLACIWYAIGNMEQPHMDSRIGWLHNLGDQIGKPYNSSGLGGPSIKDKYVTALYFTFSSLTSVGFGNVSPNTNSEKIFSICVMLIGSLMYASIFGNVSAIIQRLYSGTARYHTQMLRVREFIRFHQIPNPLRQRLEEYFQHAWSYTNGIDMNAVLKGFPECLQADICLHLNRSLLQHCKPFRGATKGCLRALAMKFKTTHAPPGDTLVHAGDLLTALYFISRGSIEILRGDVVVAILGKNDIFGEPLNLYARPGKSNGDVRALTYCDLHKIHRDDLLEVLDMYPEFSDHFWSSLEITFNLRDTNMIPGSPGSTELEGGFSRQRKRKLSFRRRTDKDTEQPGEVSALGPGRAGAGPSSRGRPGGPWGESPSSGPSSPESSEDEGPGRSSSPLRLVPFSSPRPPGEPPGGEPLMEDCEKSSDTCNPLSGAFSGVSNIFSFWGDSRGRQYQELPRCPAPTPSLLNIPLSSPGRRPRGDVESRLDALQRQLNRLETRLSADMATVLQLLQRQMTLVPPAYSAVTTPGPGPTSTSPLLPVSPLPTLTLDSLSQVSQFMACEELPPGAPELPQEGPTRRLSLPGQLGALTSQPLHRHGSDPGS
T1 sequence (P32745 whole entry): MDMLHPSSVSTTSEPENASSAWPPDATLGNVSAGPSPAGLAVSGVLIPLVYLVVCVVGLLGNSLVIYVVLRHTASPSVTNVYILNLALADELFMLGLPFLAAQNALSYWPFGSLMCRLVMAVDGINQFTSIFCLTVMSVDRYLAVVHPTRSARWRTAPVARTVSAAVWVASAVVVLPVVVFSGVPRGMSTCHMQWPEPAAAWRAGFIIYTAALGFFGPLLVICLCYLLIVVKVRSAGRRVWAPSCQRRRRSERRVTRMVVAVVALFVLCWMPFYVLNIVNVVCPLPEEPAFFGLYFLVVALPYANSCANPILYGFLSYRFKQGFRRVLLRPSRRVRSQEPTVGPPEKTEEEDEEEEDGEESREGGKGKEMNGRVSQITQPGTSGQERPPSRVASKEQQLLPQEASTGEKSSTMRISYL

Consider `O=S1(=O)CCC(C2N[C@@H](c3nc(-c4ccccc4)c[nH]3)Cc3c2[nH]c2ccccc32)CC1` (stereo partly specified), for which the concentration for half-maximal inhibition (IC50) (commonly the concentration needed to halve the response being measured) is 0.12 µM in [1], 0.29 µM in series [2] and 0.1 µM in [3].

Regarding `CC(C)(C)OC(=O)N1CCC(C2N[C@@H](c3nc(-c4ccccc4)c[nH]3)Cc3c2[nH]c2ccccc32)CC1` (stereo partly specified), the figures for the half-inhibitory concentration (IC50) in [1] and in series [2] were 0.007 µM and 1 µM, respectively.

As to `c1ccc(-c2c[nH]c([C@H]3Cc4c([nH]c5ccccc45)[C@H](C4CCOCC4)N3)n2)cc1`, the 50% inhibitory concentration (IC50) in series [1] was 0.39 µM; in series [2] it was 1.2 µM.

Consider `CC(=O)N1CCC(C2N[C@@H](c3nc(-c4ccccc4)c[nH]3)Cc3c2[nH]c2ccccc32)CC1` (stereo partly specified), for which the figures for the IC50 in series [1], in series [2] and in [3] were 0.016 µM, 0.046 µM and 9.8 µM, respectively.

As for `CNC(=O)N1CCC(C2N[C@@H](c3nc(-c4ccccc4)c[nH]3)Cc3c2[nH]c2ccccc32)CC1` (stereo partly specified), the IC50 in series [1] turned out to be 0.035 µM; in series [2], 0.18 µM; in series [3] it was 0.24 µM.

Regarding `[O-][S+]1CCC(C2N[C@@H](c3nc(-c4ccccc4)c[nH]3)Cc3c2[nH]c2ccccc32)CC1` (single isomer, unassigned; isomer 2), the values for the IC50 in [1], in series [2] and in series [3] were 0.021 µM, 0.024 µM and 0.1 µM, respectively.

Regarding `COC(=O)N1CCC(C2N[C@@H](c3nc(-c4ccccc4)c[nH]3)Cc3c2[nH]c2ccccc32)CC1` (stereo partly specified), the results for the 50% inhibitory concentration (IC50) in series [1], in series [2] and in series [3] were 0.004 µM, 0.066 µM and 0.7 µM, respectively.

As to `c1ccc(-c2c[nH]c([C@H]3Cc4c([nH]c5ccccc45)C(C4CCNCC4)N3)n2)cc1` (stereo partly specified), the figures for the IC50 in series [1] and in series [2] were 0.063 µM and 0.22 µM, respectively.

Consider `c1ccc(-c2c[nH]c([C@H]3Cc4c([nH]c5ccccc45)C(C4CCSCC4)N3)n2)cc1` (stereo partly specified), for which the IC50 was 0.0017 µM in series [1], 0.01 µM in series [2] and 0.12 µM in series [3].

As for `CS(=O)(=O)N1CCC(C2N[C@@H](c3nc(-c4ccccc4)c[nH]3)Cc3c2[nH]c2ccccc32)CC1` (stereo partly specified), the half-inhibitory concentration (IC50) in series [1] came to 0.044 µM.

In the case of `c1ccc(-c2c[nH]c([C@H]3Cc4c([nH]c5ccccc45)C(C4CCCCC4)N3)n2)cc1` (stereo partly specified), in series [4], the half-maximal inhibitory concentration (IC50) came to 0.308 µM. In the series with Mus musculus, this compound had an AUC/dose of 0.07 µM·h/mg. Besides, in series [5], the Cmax – broadly, the maximum level reached in the sampled fluid or tissue – is 60 nM. The Vd in series [6] turned out to be 8.1 L/kg. Further, the clearance in series [7] is 95 mL/min/kg. For the same compound, the half-life – broadly, how long it takes for the measured level to halve – in series [8] is 8.4 min. For the same compound, the bioavailability – broadly, dose-corrected exposure relative to a reference, in per cent – in series [9] amounted to 15%.

Take `CCOCC1(COCC)N[C@@H](c2nc(-c3ccccc3)c[nH]2)Cc2c1[nH]c1ccccc21`: the IC50 in series [4] amounted to 1.526 µM. The compound also had an AUC/dose in the series on Mus musculus of 0.06 µM·h/mg. The peak concentration (Cmax) in series [5] worked out at 130 nM. The Vd in series [6] is 0.7 L/kg. Further, the clearance in series [7] was found to be 31 mL/min/kg. The half-life in series [8] was 32.4 min. The same compound registered a bioavailability in series [9] of 4%.

For the compound `[O-][S+]1CCC(C2N[C@@H](c3nc(-c4ccccc4)c[nH]3)Cc3c2[nH]c2ccccc32)CC1` (single isomer, unassigned; isomer 1), the IC50 in series [1] came to 0.22 µM; in series [2] it was 0.38 µM.

For `CCCCC1(CCCC)N[C@@H](c2nc(-c3ccccc3)c[nH]2)Cc2c1[nH]c1ccccc21`, the IC50 was found to be 0.15 µM in series [3] and 0.128 µM in series [4]. The same compound showed a clearance in series [7] of 126 mL/min/kg.

In series [10], `C[C@@H](O)[C@H](CO)NC(=O)[C@@H]1CSSC[C@H](NC(=O)[C@H](N)Cc2ccccc2)C(=O)N[C@@H](Cc2ccccc2)C(=O)N[C@H](Cc2c[nH]c3ccccc23)C(=O)N[C@@H](CCCCN)C(=O)N[C@@H]([C@@H](C)O)C(=O)N1` (H-[dF]CF[dW]KTC-{Threoninol(2S,3R)}; disulfide 2-7) showed an Activity of 39%.

As for `CC[C@H](C)[C@H](NC(=O)[C@H](Cc1ccccc1)NC(=O)[C@H](CCC(=O)O)NC(=O)[C@H](CCCCN)NC(=O)[C@H](C)NC(=O)[C@H](C)NC(=O)[C@H](CCC(N)=O)NC(=O)CNC(=O)[C@H](CCC(=O)O)NC(=O)[C@H](CC(C)C)NC(=O)[C@H](Cc1ccc(O)cc1)NC(=O)[C@H](CO)NC(=O)[C@H](CO)NC(=O)[C@@H](NC(=O)[C@H](CC(=O)O)NC(=O)[C@H](CO)NC(=O)[C@@H](NC(=O)[C@H](Cc1ccccc1)NC(=O)[C@@H](NC(=O)CNC(=O)[C@H](CCC(=O)O)NC(=O)[C@H](C)N[C@@H](Cc1cnc[nH]1)C(=O)O)[C@@H](C)O)[C@H](C)O)C(C)C)C(=O)N[C@@H](C)C(=O)N[C@@H](Cc1c[nH]c2ccccc12)C(=O)N[C@@H](CC(C)C)C(=O)N[C@H](C(=O)N[C@@H](CCCCN)C(=O)NCC(=O)N[C@@H](CCCNC(=N)N)C(N)=O)C(C)C`, the result in series [11] was Active.
